Three compounds from ChEMBL document CHEMBL5653631, “A Potent and Selective ULK1 Inhibitor Suppresses Autophagy and Sensitizes Cancer Cells to Nutrient Stress” (iScience, 2018) can be followed below.

Structures are written as SMILES. Active and inactive are the calls of the source. The rule behind the calls is not given here.

The target of assay [1] is Serine/threonine-protein kinase PAK 1 (Homo sapiens) (UniProt Q13153). The assay is described as follows: Inhibition of human recombinant PAK1 at 40 nM in presence of ATP by radiometric assay relative to control.
Assay [2] deals with Serine/threonine-protein kinase ATR (Homo sapiens) (UniProt Q13535). The experiment in a line: Inhibition of human recombinant ATR at 40 nM related to control ULK1. The gist of the method:
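Radiometric activity assays in a panel of 327 human recombinant kinases, each run in duplicate at one inhibitor concentration. Activity remaining is expressed as percent of vehicle control, and percent inhibition is calculated as 100% minus percent activity remaining.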

The target of assay [3] is T1, Serine/threonine-protein kinase Nek11 (Homo sapiens) (UniProt Q8NG66).
T1 sequence (whole entry): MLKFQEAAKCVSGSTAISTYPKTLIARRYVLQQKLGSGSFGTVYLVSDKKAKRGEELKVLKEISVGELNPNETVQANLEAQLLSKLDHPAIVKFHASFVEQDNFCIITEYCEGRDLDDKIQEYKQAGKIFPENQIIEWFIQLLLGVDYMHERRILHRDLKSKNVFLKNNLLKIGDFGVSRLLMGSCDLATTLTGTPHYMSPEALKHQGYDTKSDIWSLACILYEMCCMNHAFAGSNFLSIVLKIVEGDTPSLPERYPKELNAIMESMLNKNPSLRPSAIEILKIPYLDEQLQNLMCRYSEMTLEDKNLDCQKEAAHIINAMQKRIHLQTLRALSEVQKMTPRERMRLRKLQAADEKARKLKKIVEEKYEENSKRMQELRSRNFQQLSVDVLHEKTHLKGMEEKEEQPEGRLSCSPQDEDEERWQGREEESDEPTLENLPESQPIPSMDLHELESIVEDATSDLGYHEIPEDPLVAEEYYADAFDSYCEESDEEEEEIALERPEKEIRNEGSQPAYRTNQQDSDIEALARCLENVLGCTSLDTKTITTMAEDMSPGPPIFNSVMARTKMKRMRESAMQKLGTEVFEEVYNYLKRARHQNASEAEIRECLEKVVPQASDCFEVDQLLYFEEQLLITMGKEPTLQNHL
The experiment in a line: Inhibition of human recombinant NEK11 at 40 nM related to control ULK1.

For assay [4], the target named is T2, Serine/threonine-protein kinase 17B (Homo sapiens) (UniProt O94768).
T2 sequence (whole entry): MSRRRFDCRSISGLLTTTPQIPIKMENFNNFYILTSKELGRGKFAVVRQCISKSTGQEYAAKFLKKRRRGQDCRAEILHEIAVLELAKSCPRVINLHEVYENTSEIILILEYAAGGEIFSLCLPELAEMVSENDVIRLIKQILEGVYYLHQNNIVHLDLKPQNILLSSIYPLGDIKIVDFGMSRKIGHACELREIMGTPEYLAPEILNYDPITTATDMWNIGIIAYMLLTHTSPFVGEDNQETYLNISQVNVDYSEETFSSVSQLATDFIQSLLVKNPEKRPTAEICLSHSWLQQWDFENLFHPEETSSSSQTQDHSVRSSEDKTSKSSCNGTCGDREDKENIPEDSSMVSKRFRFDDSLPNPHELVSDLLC
The assay is described as follows: Inhibition of human recombinant DRAK2 at 40 nM in presence of ATP by radiometric assay relative to control.

The subject of the next assay is U2OS. The experiment in a line: Inhibition of autophagy in human U2OS cells expressing […] assessed as DFCP1-positive puncta formation at 5 uM incubated for 2.5 hrs in presence of […] by Fluorescent microscopy based analysis. The assay is classed as functional, cell-based. In short, it runs like this:
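U2OS cells stably expressing EGFP-DFCP1 treated 2.5 hr with vehicle or 100 nM AZD8055, with or without 5 μM inhibitor; imaged live by fluorescence microscopy; DFCP1-positive objects per cell counted in 20–25 cells per condition; mean ± SEM, two-tailed unpaired t test.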

Assay [5] concerns the target Myosin light chain kinase 2, skeletal/cardiac muscle (Homo sapiens) (UniProt Q9H1R3). The experiment in a line: Inhibition of human recombinant skMLCK at 40 nM related to control ULK1.
Assay [6] deals with 3-phosphoinositide-dependent protein kinase 1 (Homo sapiens) (UniProt O15530). The experiment in a line: Inhibition of human recombinant PDK1 at 40 nM related to control ULK1.
In assay [7] the target is Serine/threonine-protein kinase PLK1 (Homo sapiens) (UniProt P53350). The experiment in a line: Inhibition of human recombinant PLK1 at 500 nM related to control ULK1.
The target of assay [8] is Ribosomal protein S6 kinase alpha-4 (Homo sapiens) (UniProt O75676). The assay is described as follows: Inhibition of human recombinant MSK2 at 500 nM related to control ULK1.
Assay [9] addresses Epithelial discoidin domain-containing receptor 1 (Homo sapiens) (UniProt Q08345). The experiment in a line: Inhibition of human recombinant DDR1 at 500 nM in presence of ATP by radiometric assay relative to control.
Assay [10] deals with Tyrosine-protein kinase Fer (Homo sapiens) (UniProt P16591). The assay is described as follows: Inhibition of human recombinant FER at 15 nM related to control ULK1.
The target of assay [11] is T3, G protein-coupled receptor kinase 3 (Homo sapiens) (UniProt P35626).
T3 sequence (whole entry): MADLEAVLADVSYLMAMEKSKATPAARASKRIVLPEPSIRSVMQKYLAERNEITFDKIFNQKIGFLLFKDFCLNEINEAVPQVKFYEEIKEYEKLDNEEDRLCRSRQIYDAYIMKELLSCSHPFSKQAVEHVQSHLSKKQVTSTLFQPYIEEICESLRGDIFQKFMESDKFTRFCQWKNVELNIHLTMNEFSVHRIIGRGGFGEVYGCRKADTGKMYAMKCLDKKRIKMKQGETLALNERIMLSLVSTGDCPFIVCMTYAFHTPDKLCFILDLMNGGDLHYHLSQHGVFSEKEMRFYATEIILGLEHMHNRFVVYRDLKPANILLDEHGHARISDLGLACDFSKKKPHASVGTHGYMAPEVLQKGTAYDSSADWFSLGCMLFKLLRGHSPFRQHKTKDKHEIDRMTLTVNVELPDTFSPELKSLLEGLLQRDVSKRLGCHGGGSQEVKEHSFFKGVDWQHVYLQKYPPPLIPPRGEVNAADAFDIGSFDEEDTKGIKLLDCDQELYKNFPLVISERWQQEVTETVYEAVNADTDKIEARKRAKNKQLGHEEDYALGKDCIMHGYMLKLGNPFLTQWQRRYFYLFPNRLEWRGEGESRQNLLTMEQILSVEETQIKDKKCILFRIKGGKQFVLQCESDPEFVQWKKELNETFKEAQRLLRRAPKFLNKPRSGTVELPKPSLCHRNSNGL
The experiment in a line: Inhibition of human recombinant BARK2 at 15 nM related to control ULK1.

Assay [12] has as its target Death-associated protein kinase 3 (Homo sapiens) (UniProt O43293). The experiment in a line: Inhibition of human recombinant DAPK3 at 15 nM related to control ULK1.
In assay [13] the target is DNA-PK/Ku70/Ku85 (Homo sapiens) (UniProt P78527+P12956+P13010). The experiment in a line: Inhibition of human recombinant DNAPK at 15 nM in presence of ATP by radiometric assay relative to control. It counts as protein-complex assay.

Sequence of Myosin light chain kinase 2, skeletal/cardiac muscle (Homo sapiens) (Q9H1R3 whole entry): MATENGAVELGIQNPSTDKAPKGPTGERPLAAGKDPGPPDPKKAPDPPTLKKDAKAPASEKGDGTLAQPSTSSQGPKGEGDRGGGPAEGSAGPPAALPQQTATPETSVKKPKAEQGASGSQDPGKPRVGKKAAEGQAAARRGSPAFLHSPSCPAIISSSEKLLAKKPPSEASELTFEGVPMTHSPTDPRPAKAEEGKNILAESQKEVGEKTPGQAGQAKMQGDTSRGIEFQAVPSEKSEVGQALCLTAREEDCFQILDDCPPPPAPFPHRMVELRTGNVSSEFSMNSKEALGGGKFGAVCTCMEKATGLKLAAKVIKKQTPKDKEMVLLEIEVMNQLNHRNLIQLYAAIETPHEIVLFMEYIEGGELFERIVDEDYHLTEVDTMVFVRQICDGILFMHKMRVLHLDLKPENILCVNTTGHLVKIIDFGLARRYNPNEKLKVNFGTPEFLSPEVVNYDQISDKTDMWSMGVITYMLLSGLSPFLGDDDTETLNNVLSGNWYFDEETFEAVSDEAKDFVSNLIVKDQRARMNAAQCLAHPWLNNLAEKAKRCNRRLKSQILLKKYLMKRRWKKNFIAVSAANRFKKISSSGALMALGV
Sequence of Serine/threonine-protein kinase PLK1 (Homo sapiens) (P53350 whole entry): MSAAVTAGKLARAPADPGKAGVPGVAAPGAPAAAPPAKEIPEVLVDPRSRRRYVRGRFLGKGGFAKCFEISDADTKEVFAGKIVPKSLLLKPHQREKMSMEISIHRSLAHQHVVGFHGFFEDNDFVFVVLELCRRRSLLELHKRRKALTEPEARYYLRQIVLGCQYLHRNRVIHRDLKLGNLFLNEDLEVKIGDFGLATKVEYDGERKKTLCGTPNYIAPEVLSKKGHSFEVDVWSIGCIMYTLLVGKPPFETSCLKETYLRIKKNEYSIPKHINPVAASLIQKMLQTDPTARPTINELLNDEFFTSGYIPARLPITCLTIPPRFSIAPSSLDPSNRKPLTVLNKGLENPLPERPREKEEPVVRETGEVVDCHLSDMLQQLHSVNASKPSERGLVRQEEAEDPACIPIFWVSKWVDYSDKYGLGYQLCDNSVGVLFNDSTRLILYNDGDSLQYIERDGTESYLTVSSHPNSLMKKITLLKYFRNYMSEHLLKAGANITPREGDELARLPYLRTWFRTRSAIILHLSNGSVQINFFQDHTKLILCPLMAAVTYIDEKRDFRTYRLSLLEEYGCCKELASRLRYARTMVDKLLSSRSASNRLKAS
Sequence of Ribosomal protein S6 kinase alpha-4 (Homo sapiens) (O75676 whole entry, looked up, the tested form may be a part): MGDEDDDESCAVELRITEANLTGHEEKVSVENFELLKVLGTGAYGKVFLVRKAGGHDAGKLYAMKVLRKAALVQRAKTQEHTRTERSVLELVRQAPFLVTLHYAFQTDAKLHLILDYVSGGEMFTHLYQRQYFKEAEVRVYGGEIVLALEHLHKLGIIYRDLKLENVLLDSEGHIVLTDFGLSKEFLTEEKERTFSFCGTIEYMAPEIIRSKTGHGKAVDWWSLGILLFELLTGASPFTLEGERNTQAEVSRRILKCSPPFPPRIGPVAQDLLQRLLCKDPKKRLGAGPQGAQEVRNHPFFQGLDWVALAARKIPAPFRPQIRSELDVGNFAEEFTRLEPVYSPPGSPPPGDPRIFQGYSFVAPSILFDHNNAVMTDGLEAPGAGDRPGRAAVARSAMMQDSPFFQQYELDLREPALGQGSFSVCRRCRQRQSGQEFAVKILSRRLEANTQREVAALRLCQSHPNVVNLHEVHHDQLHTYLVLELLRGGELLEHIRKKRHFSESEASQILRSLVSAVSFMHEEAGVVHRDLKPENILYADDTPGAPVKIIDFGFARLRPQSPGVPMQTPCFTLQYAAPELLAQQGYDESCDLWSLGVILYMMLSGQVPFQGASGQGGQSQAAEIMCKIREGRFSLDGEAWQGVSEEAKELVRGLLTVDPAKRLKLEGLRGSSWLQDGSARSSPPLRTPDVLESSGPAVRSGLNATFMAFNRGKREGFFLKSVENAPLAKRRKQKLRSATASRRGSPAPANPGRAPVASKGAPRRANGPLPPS
Sequence of Epithelial discoidin domain-containing receptor 1 (Homo sapiens) (Q08345 whole entry, the tested form may be a part): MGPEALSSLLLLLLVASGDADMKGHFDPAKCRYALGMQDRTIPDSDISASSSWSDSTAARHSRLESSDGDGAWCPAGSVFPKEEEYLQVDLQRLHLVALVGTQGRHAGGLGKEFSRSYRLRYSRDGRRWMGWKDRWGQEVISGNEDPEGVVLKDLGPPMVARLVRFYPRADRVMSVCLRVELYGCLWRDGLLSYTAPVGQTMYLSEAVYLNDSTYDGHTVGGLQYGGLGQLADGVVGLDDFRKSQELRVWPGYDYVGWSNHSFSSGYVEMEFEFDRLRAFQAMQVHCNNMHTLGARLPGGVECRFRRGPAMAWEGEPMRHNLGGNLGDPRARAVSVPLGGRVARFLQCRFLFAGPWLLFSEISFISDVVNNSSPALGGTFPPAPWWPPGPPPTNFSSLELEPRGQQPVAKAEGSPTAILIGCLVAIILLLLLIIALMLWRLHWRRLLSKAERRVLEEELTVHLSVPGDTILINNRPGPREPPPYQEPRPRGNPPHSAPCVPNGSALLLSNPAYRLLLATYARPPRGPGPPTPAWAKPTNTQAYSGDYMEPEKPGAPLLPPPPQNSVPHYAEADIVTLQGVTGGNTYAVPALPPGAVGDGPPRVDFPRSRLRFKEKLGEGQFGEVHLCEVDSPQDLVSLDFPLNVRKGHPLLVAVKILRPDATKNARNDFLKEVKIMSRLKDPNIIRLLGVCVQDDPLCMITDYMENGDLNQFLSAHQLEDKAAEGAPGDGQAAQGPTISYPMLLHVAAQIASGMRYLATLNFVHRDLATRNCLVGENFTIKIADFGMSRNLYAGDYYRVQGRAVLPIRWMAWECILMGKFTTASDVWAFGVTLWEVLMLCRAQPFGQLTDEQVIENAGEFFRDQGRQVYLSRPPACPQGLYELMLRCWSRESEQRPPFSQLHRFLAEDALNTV
Sequence of Tyrosine-protein kinase Fer (Homo sapiens) (P16591 whole entry, looked up): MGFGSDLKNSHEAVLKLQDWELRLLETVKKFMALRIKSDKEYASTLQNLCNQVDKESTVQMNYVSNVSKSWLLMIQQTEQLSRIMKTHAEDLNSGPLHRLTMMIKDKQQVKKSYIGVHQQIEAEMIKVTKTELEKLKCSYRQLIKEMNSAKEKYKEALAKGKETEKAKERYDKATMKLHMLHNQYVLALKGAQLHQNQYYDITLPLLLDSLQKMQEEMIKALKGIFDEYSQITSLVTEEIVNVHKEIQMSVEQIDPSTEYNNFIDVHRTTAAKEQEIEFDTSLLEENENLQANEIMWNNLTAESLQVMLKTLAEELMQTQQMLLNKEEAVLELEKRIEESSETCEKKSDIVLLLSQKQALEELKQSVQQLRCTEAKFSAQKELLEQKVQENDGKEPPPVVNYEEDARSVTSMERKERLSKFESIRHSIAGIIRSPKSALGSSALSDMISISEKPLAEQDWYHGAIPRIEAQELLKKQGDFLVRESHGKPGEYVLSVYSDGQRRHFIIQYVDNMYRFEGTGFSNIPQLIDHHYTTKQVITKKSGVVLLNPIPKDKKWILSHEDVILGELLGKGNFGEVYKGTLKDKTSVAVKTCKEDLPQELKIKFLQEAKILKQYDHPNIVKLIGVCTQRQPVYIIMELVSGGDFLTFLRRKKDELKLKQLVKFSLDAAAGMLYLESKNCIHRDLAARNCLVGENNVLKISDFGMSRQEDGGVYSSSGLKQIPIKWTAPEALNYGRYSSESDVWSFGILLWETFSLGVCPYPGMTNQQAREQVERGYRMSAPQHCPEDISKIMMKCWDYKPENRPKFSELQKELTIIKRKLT
Sequence of Serine/threonine-protein kinase PAK 1 (Homo sapiens) (Q13153 whole entry, looked up): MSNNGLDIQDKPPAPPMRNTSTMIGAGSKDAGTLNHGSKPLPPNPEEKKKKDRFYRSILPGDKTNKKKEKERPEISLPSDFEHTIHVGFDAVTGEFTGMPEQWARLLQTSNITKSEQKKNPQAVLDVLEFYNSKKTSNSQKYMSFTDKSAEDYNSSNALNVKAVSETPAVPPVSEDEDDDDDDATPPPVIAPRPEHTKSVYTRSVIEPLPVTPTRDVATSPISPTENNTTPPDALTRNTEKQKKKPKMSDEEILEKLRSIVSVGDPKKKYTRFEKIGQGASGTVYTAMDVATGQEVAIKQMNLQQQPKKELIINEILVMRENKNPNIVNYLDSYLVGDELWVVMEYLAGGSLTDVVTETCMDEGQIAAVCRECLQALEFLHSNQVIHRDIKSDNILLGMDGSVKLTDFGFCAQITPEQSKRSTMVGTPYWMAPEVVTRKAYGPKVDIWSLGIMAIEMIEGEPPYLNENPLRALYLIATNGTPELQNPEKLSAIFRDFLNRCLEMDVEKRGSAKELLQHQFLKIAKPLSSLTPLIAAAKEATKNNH
Sequence of Death-associated protein kinase 3 (Homo sapiens) (O43293 whole entry, looked up): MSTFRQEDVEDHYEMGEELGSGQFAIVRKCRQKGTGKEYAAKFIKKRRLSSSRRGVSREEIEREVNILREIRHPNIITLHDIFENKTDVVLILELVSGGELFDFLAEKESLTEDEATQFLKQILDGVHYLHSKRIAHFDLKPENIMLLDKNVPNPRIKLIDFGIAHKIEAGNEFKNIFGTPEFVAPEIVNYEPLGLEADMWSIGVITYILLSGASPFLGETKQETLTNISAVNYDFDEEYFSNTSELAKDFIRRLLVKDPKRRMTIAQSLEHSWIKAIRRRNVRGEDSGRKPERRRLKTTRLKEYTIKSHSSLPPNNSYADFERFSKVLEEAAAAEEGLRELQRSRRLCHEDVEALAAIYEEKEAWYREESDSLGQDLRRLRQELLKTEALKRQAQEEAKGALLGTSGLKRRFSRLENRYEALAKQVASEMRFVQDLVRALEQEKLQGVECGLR

A word on the inhibition: it is the drop in the measured response relative to a control, in per cent. Take `O=C(N[C@@H](C1CC1)C(F)(F)F)c1cc(-c2cnn3cc(-c4ccc(F)cc4)cnc23)cs1`: the results for the inhibition in assay [1] and in [4] were 0% and 39%, respectively. Moreover, the fold change (FC) in assay [2] turned out to be 0; in [3] it was 0.11; in [5], 0; in assay [6], 0. Also, the inhibition entry with U2OS was “Active”.
Regarding `CNC(=O)c1ccccc1Oc1nc(Nc2cc(OC)c(OC)c(OC)c2)ncc1Br`, the fold change (FC) in assay [7] and in assay [8] was 0 in each case. In addition, in [9], the inhibition was 47%.
In the case of `CC(C)[C@H](NC(=O)c1cc(-c2cnn3cc(-c4ccc(OCCN5CCCCC5)cc4)cnc23)cs1)C(F)(F)F`, the fold change (FC) in assay [10], in assay [11] and in [12] was 0 throughout. For the same compound, the inhibition in assay [13] was 0%.
